Among the data in ChEMBL document CHEMBL4513216, “Probing the Open Global Health Chemical Diversity Library for Multistage-Active Starting Points for Next-Generation Antimalarials” (ACS Infect Dis, 2020) are cytotoxicity values, retold here.

The nature of this series: Toxicity liver stage against HepG2, at 10uM. More on the design: test concentration 10 uM, cell line HepG2-A16-CD81EGFP. Conditions: human, HepG2-A16-CD81EGFP cells; read-out: INHIBITION
It counts as cell-based. A digest of the protocol: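 Uninfected HepG2-A16-CD81EGFP cells, 3 × 10^3 per well, 1536-well, plated on prespotted compound at 10 μM final, parasite-free screening media added to match infected plates; puromycin 10 μM positive, DMSO 0.5% negative; run in parallel with 48 h PbLuc assay at 37 °C, 5% CO2; viability by CellTiter-Glo luminescence, normalized to controls.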
For the molecule `Cc1cc(C)c2cc(CNCc3cccnc3)c3nn(C)c(=O)n3c2c1`, the cytotoxicity at 10 µM was -6.11%.

In the case of `Cn1ncc2c(=O)[nH]c(CN3CCCc4cc(F)ccc43)nc21`, the cytotoxicity at 10 µM was -8.23%.

For `Cc1cc(C)cc(C2(C(=O)N3CCCC(n4cncn4)C3)CC2)c1` (configuration not stated), the cytotoxicity at 10 µM was -3%.

Turning to `Cc1csc(N2CCN(C(=O)Cc3cccs3)CC2)n1`, the cytotoxicity at 10 µM was -23.3%.

In the case of `CCC(Nc1ccc(CCN2CCOCC2)cc1)C(N)=O` (configuration not stated), the cytotoxicity at 10 µM was found to be 4.42%.

Consider `CCC[C@@H]1CN(c2ncnc3sccc23)C[C@H]1C(=O)O`, for which the cytotoxicity at 10 µM stood at 1.96%.

For the molecule `CO[C@@H]1CC[C@H]2[C@H]1OCCN2CC1CC1`, the cytotoxicity at 10 µM was 11.4%.

As to `O=C(NC1CCCN(c2ccc(OC(F)F)cc2)C1)c1cc[nH]n1` (configuration not stated), the cytotoxicity at 10 µM was determined as 3.65%.

For the molecule `Fc1ccc(OCCCNC2=NCCN2)cc1`, the cytotoxicity at 10 µM amounted to 5.08%.

For `O=C(N1CCCC1)N1CCN(Cc2cccnc2)c2ncccc2C1`, the cytotoxicity at 10 µM came out at 3.33%.

On to `Cn1ncc2c1C(COCC1CC1)CN(C(=O)c1ccoc1)C2` (configuration not stated), for which the cytotoxicity at 10 µM is -2.18%.

As to `CCc1nnc(CN2CCN(C(C)=O)CC2)o1`, the cytotoxicity at 10 µM worked out at 4.39%.

For `Cc1nc(C2CCCN2C(=O)c2cnns2)no1` (configuration not stated), the cytotoxicity at 10 µM was -3.71%.

For `Cc1ccc(C(=O)NCc2ccc(N3CCCC(C(N)=O)C3)cc2)o1` (configuration not stated), the cytotoxicity at 10 µM is 0.742%.

With `c1ccc(-n2cnnc2CCCN2CCOCC2)cc1`, the cytotoxicity at 10 µM was -1.16%.

`CC(C)N(Cc1cccc(Cl)c1)Cc1nnsc1Cl`: the cytotoxicity at 10 µM turned out to be 2.56%.

`O=C(c1cncc(N2CC[C@@]3(O)CCNC[C@H]3C2)n1)N1CCCC1`: the cytotoxicity at 10 µM is -8.19%.

For `COCCN(Cc1cccc(O)c1)Cc1ccccc1F`, the cytotoxicity at 10 µM amounted to 4.73%.

For `CC(C)N1CCC(CNC(=O)COc2ccc(F)cc2F)C1` (configuration not stated), the cytotoxicity at 10 µM was -2.17%.

`CN(C)Cc1nnc(C(=O)N(C)Cc2ccc(F)cc2)o1`: the cytotoxicity at 10 µM was 0.624%.

For the molecule `CSc1cc2c(cc1NC(=O)N(C)Cc1ccncc1)OCCO2`, the cytotoxicity at 10 µM turned out to be 11.4%.

Turning to `CC(C)c1nc(CN(C)C(=O)C2CC(=O)N(Cc3ccncc3)C2)cs1` (configuration not stated), the cytotoxicity at 10 µM is -3.75%.

Turning to `COC1CCN(C(=O)c2ccccc2NCc2cccnc2)CC1`, the cytotoxicity at 10 µM was -7.22%.

Turning to `COc1cc(N2CC[C@@H](O)[C@@H]2Cc2ccncc2)ncn1`, the cytotoxicity at 10 µM is -84.5%.

Regarding `Cc1noc([C@@H]2CC[C@@H]3[C@@H](CCN3S(=O)(=O)c3ccccc3)O2)n1`, the cytotoxicity at 10 µM is 2.43%.

As for `CCc1nc(CNC2CCN(S(C)(=O)=O)CC2)cs1`, the cytotoxicity at 10 µM is 0.684%.

Take `Cc1ccc(C)c(C(O)CN(C)Cc2nnc3ccccn23)c1` (configuration not stated): the cytotoxicity at 10 µM was -13.8%.

For the molecule `CN1CCc2ncc(CNC(=O)c3cccn3C)n2CC1`, the cytotoxicity at 10 µM was determined as 1.27%.

For `Cc1ccccc1CC(=O)N1C[C@@H](O)[C@H](N2CCN(C)CC2)C1`, the cytotoxicity at 10 µM was -4.29%.

With `CN1CC(=O)N(c2ccccc2)CC12CCN(Cc1cccnc1)C2` (configuration not stated), the cytotoxicity at 10 µM was -2.09%.

On to `CCO[C@@H]1CN(S(=O)(=O)c2cn(C)cn2)[C@@H]2CCCO[C@@H]21`, for which the cytotoxicity at 10 µM was -146%.

Take `O=C(NC1CCCN(c2ccccc2Cl)C1)c1ccc(=O)[nH]n1` (configuration not stated): the cytotoxicity at 10 µM was -4.46%.

With `CCCS(=O)(=O)N1CCN(c2ccnc(N3CCCC3)n2)CC1`, the cytotoxicity at 10 µM was -11.3%.

Take `CCCNC(=O)CN1CCOC(c2ccc(Br)cc2)C1` (configuration not stated): the cytotoxicity at 10 µM is -2.56%.

`Cc1ccc(NC2CCN(C(=O)c3cncnc3C)CC2)nn1`: the cytotoxicity at 10 µM is -3.04%.

Regarding `Cc1cc(=O)n2nc(Oc3cc(Cl)cc(Cl)c3)sc2n1`, the cytotoxicity at 10 µM came to 16.8%.

For the molecule `Cn1cc(CN2CCC(c3cc(COc4cccc(Cl)c4)[nH]n3)C2)cn1` (configuration not stated), the cytotoxicity at 10 µM is -2.93%.

As for `COCC1CN(C(=O)Nc2cc(Cl)ccc2F)CCO1` (configuration not stated), the cytotoxicity at 10 µM is 10.7%.

Consider `CCCSCC(=O)NS(=O)(=O)c1ccc2c(c1)OCCO2`, for which the cytotoxicity at 10 µM was -9.78%.

Regarding `CN1CCC(Cc2cc(Nc3ccccn3)ncn2)CC1`, the cytotoxicity at 10 µM is -23.4%.

On to `Cc1cc(NC(=O)CN2CCCC2c2noc(C3CC3)n2)no1` (configuration not stated), for which the cytotoxicity at 10 µM was -13%.

As for `CCNC(=O)CCC(=O)NCC1(O)CCC(C(C)(C)C)CC1` (configuration not stated), the cytotoxicity at 10 µM was determined as 5.55%.

For the molecule `CC(C)CN1CCCn2nc(CNC(=O)CCN)cc2C1`, the cytotoxicity at 10 µM was -20.5%.

Turning to `c1cc(C2CCN(c3cnccn3)CC2)ccn1`, the cytotoxicity at 10 µM was determined as 3.94%.

With `CSCC[C@H](NC(=O)CCn1ccc2c(Br)cccc21)C(=O)O`, the cytotoxicity at 10 µM came out at 0.633%.

Turning to `CC(C)N(C)Cc1cc(=O)n2c(n1)CN(C(=O)c1cnccn1)CCC2`, the cytotoxicity at 10 µM is -3.02%.

As for `COc1ccccc1CN1C(=O)O[C@@H]2CN(c3nc(C)cc(C)n3)C[C@@H]21`, the cytotoxicity at 10 µM turned out to be 0.819%.

For the molecule `Cc1c(Cl)c(CN2CCCC2Cn2cncn2)nc2ccccc12` (configuration not stated), the cytotoxicity at 10 µM was -13.3%.

Consider `O=C(C1CCCO1)N1CCC(O)(Cn2ccc3ccncc32)CC1` (configuration not stated), for which the cytotoxicity at 10 µM was -29.9%.

As for `CCN(CC)c1ccc2ccc(C(=O)N(C)C)cn12`, the cytotoxicity at 10 µM stood at 0.626%.

Consider `N#CCCN(Cc1ccccn1)C(=O)Nc1cccc(F)c1`, for which the cytotoxicity at 10 µM turned out to be 3.43%.

Regarding `O=C(NCC(O)c1ccoc1)Nc1c(F)cccc1F` (configuration not stated), the cytotoxicity at 10 µM was -5.86%.

For `CCN(CC)C(=O)c1ccc(-n2ncc(C#N)c2N)cc1`, the cytotoxicity at 10 µM stood at 0.796%.

Regarding `N#Cc1cccc(S(=O)(=O)NC(=O)c2csc(-c3ccco3)n2)c1`, the cytotoxicity at 10 µM amounted to 4.34%.

For `O=C1NCC2(CCCN(C(=O)c3ccc4c(c3)CCO4)C2)O1` (configuration not stated), the cytotoxicity at 10 µM turned out to be 2.32%.

`CN1CCCC1CNC(=O)CCOc1ccc(Cl)cc1` (configuration not stated): the cytotoxicity at 10 µM is -4.31%.

As for `NC(=O)NC(=O)CCSCc1coc(-c2ccc(F)cc2)n1`, the cytotoxicity at 10 µM was -7.45%.

Take `O=C(C[C@@H]1COC[C@H]2CN(CC3CC3)C[C@@H]12)NCc1cccnc1`: the cytotoxicity at 10 µM turned out to be 9.21%.

Turning to `CC(C)N1CCC(C(=O)N2CCC(C(O)c3nccn3C)CC2)CC1` (configuration not stated), the cytotoxicity at 10 µM was -2.7%.

On to `CC(=O)N1CCC2(CC1)CN(C(C)C)c1ccc(F)cc12`, for which the cytotoxicity at 10 µM is -110%.

With `O=C(c1ccco1)N1CCOCC2(C1)CN(c1ccccc1)C(=O)CO2` (configuration not stated), the cytotoxicity at 10 µM was -10.1%.

Consider `Cc1ccc(NC2CCN(C(=O)c3cccnc3O)CC2)nn1`, for which the cytotoxicity at 10 µM was -27.6%.

`CN(Cc1cccnc1)[C@@H]1CN(C(=O)NC2CC2)[C@@H]2CCCO[C@H]12`: the cytotoxicity at 10 µM stood at 2.75%.

Take `CN(C)c1nccc(N(C)Cc2nc3ccccc3n2C)n1`: the cytotoxicity at 10 µM came out at 0.482%.

Regarding `CC(Nc1ccc(Br)cc1)c1nc(C2CC2)no1` (configuration not stated), the cytotoxicity at 10 µM was found to be 6.27%.

On to `CCOC(=O)c1ccc(NC(=O)Cn2cc(I)cn2)cc1`, for which the cytotoxicity at 10 µM amounted to 2.96%.

With `CN(Cc1nnc(C2CC2)n1C)C1CCN(CCc2cnn(C)c2)C1` (configuration not stated), the cytotoxicity at 10 µM was -4.02%.

Turning to `CN1CCCC1c1cncc(C(=O)NCC2CC2)n1` (configuration not stated), the cytotoxicity at 10 µM was -8.41%.

As to `CCn1cc(CN2CCN(C(=O)c3cc(Br)cs3)CC2)c(C)n1`, the cytotoxicity at 10 µM stood at 4.95%.

Turning to `CC(C)CN1CCNC(=O)C12CCN(C(=O)c1ccccn1)CC2`, the cytotoxicity at 10 µM came to 5.25%.

Take `COc1cccc(CC(C)NC(=O)c2ccc(CNC(C)=O)cc2)c1` (configuration not stated): the cytotoxicity at 10 µM was 7.21%.

`Cc1cc(-c2cnc(N3CCNC(=O)C3)nc2-c2ccoc2C)on1`: the cytotoxicity at 10 µM is -25.5%.
